Measurements taken from ChEMBL document CHEMBL3797147, “Nitric oxide production inhibition and mechanism of phenanthrene analogs in lipopolysaccharide-stimulated RAW264.7 macrophages” (Bioorg Med Chem Lett, 2016).
Active and inactive are the calls of the source. The calls are words filed in the database; no cut-off is given here.

Molecular target: Mitogen-activated protein kinase 1 and 3 (ERK2 and ERK1) (Mus musculus) (UniProt P63085+Q63844)
Sequence (P63085 whole entry, looked up): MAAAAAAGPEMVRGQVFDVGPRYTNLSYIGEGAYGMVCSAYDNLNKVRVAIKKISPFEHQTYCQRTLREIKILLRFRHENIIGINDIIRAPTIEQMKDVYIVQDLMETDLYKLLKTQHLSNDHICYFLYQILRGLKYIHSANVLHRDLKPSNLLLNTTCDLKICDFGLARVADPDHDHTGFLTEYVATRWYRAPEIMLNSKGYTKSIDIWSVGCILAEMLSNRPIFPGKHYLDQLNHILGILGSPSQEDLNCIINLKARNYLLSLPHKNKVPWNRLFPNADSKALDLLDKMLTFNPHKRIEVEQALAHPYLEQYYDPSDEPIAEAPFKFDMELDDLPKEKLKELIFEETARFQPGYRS
Sequence (Q63844 whole entry, looked up): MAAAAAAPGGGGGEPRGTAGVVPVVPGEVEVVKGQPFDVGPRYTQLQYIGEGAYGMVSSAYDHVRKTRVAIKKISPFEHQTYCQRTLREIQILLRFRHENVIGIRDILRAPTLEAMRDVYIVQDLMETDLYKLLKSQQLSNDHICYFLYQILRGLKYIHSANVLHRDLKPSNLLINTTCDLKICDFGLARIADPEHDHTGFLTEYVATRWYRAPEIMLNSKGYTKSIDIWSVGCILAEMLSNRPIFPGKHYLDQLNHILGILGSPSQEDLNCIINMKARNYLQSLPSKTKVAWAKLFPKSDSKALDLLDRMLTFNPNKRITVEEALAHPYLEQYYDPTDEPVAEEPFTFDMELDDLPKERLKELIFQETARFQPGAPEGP
Test: Inhibition of LPS-induced ERK1/2 MAPK phosphorylation in mouse RAW264.7 cells at 1 to 50 uM pre-incubated for 2 hrs before LPS stimulation for 30 mins by Western blotting method
Details: not given
In the case of COC(=O)/C(=C/c1ccc(OC)c(OC)c1)c1ccc(OC)c(OC)c1, the inhibition is reported as “inactive”.

Tested on: RAW264.7
Test: Inhibition of LPS-induced IL-6 protein expression in mouse RAW264.7 cells at 1 to 50 uM pre-incubated for 2 hrs before LPS stimulation for 24 hrs by ELISA
Details: not given
For COC(=O)/C(=C/c1ccc(OC)c(OC)c1)c1ccc(OC)c(OC)c1, the inhibition was “Active”.

Tested on: RAW264.7
Test: Inhibition of LPS-induced IL-1beta mRNA expression in mouse RAW264.7 cells pre-incubated for 2 hrs before LPS stimulation for 24 hrs by qRT-PCR method
Type: functional, cell-based
Details: not given
Outline: (§1)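 Cells in 6-well plates pretreated (1, 10, 50 µM; BAY 11-7082 10 µM reference) 2 h before LPS 0.5 µg/mL for 24 h; IL-1b and IL-6 mRNA by qRT-PCR against GAPDH; mean ± SD of three experiments in triplicate.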
In the case of COC(=O)/C(=C/c1ccc(OC)c(OC)c1)c1ccc(OC)c(OC)c1, the inhibition is reported as “Dose-dependent effect”.

Tested on: RAW264.7
Test: Inhibition of LPS-induced IL-6 mRNA expression in mouse RAW264.7 cells pre-incubated for 2 hrs before LPS stimulation for 24 hrs by qRT-PCR method
Type: functional, cell-based
Details: not given
Outline: as §1
For COC(=O)/C(=C/c1ccc(OC)c(OC)c1)c1ccc(OC)c(OC)c1, the inhibition was “Dose-dependent effect”.

Tested on: RAW264.7
Test: Inhibition of LPS-induced IL-1beta mRNA expression in mouse RAW264.7 cells at 10 uM pre-incubated for 2 hrs before LPS stimulation for 24 hrs by qRT-PCR method
Type: functional, cell-based
Details: not given
Outline: as §1
In the case of Cc1ccc(S(=O)(=O)/C=C/C#N)cc1, the inhibition is reported as “Active”.

Tested on: RAW264.7
Test: Inhibition of LPS-induced iNOS mRNA expression in mouse RAW264.7 cells pre-incubated for 2 hrs before LPS stimulation for 24 hrs by qRT-PCR method
Type: functional, cell-based
Details: not given
Outline: (§2)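 Cells pretreated with compound or 10 µM BAY 11-7082 for 2 h, then LPS 0.5 µg/mL for 24 h; total RNA extracted, iNOS mRNA by qRT-PCR normalised to GAPDH.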
For COC(=O)/C(=C/c1ccc(OC)c(OC)c1)c1ccc(OC)c(OC)c1, the inhibition was “Dose-dependent effect”.

Tested on: RAW264.7
Test: Inhibition of LPS-induced iNOS protein expression in mouse RAW264.7 cells pre-incubated for 2 hrs before LPS stimulation for 24 hrs by Western blotting method
Type: functional, cell-based
Details: not given
Outline: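 Cells in 6-well plates pretreated (1, 10, 50 µM; BAY 11-7082 10 µM) for 2 h, LPS 0.5 µg/mL 24 h; lysates immunoblotted with anti-iNOS, GAPDH loading control.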
With COC(=O)/C(=C/c1ccc(OC)c(OC)c1)c1ccc(OC)c(OC)c1 the inhibition was “Dose-dependent effect”.

Tested on: RAW264.7
Test: Inhibition of LPS-induced IL-6 mRNA expression in mouse RAW264.7 cells at 10 uM pre-incubated for 2 hrs before LPS stimulation for 24 hrs by qRT-PCR method
Type: functional, cell-based
Details: not given
Outline: as §1
In the case of Cc1ccc(S(=O)(=O)/C=C/C#N)cc1, the inhibition is reported as “Active”.

Tested on: RAW264.7
Test: Anti-inflammatory activity in mouse RAW264.7 cells assessed as LPS-induced nitric oxide production level at 50 uM pre-incubated for 2 hrs before LPS stimulation for 24 hrs by Griess assay relative to untreated control
Type: functional
Details: not given
Outline: (§3)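 Cells pretreated with compound at various concentrations for 2 h, then LPS 0.5 µg/mL added for 24 h; nitrite in medium read with Griess reagent; means ± SD of triplicates.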
With COc1ccc(/C=C(\C(=O)O)c2ccc(OC)c(OC)c2)cc1OC the Activity was 120.7%.
With COc1ccc(/C(=C/c2ccc3c(c2)OCO3)C(=O)O)cc1OC the Activity was 106.9%.
COc1cc2cc(C#N)c3cc(OC)c(OC)cc3c2cc1OC showed an Activity of 108.8%.
In the case of COC(=O)/C(=C/c1cccc(OC)c1)c1ccc(OC)c(OC)c1, the Activity is reported as 84.6%.
In the case of COC(=O)c1cc2cc(OC)ccc2c2cc(OC)c(OC)cc12, the Activity is reported as 48.8%.
In the case of COc1ccc(/C(=C\c2ccc3c(c2)OCO3)C(=O)O)cc1OC, the Activity is reported as 86%.
With COc1cc2c(C(=O)O)cc3cc4c(cc3c2cc1OC)OCO4 the Activity was 53.1%.
In the case of COC(=O)/C(=C/c1ccc(OC)c(OC)c1)c1ccc(OC)c(OC)c1, the Activity is reported as 3.9%.
COc1ccc(/C=C(/C(=O)O)c2ccc(OC)c(OC)c2)cc1OC gave an Activity of 64.3%.
Work on COc1ccc(/C=C(\C#N)c2ccc(OC)c(OC)c2)cc1OC yielded an Activity of 46.7%.
Compound COC(=O)/C(=C\c1ccc(OC)c(OC)c1)c1ccc(OC)c(OC)c1 has an Activity of 98.7%.
Compound COC(=O)/C(=C\c1ccc2c(c1)OCO2)c1ccc(OC)c(OC)c1 has an Activity of 79%.
Compound CCN(CC)C(=O)c1cc2cc(OC)c(OC)cc2c2cc(OC)c(OC)cc12 has an Activity of 39.8%.
With COc1cc2cc(C(=O)O)c3cc(OC)c(OC)cc3c2cc1OC the Activity was 78.2%.
Work on COC(=O)c1cc2cc(OC)c(OC)cc2c2cc(OC)c(OC)cc12 yielded an Activity of 45.3%.
For CCN(CC)C(=O)/C(=C/c1ccc(OC)c(OC)c1)c1ccc(OC)c(OC)c1, the Activity was 92.7%.
COC(=O)/C(=C/c1ccc2c(c1)OCO2)c1ccc(OC)c(OC)c1 showed an Activity of 109.2%.
Compound COC(=O)c1cc2cc3c(cc2c2cc(OC)c(OC)cc12)OCO3 has an Activity of 75%.
COC(=O)c1cc2cc(OC)c(OC)cc2c2cc(OC)ccc12 gave an Activity of 83%.
Work on COC(=O)/C(=C/c1ccc(OC)c(OC)c1)c1ccc(OC)cc1 yielded an Activity of 45.5%.

Molecular target: MAP kinase p38 (Mus musculus) (UniProt P47811+O08911+Q9WUI1+Q9Z1B7)
Test: Inhibition of LPS-induced p38 MAPK phosphorylation in mouse RAW264.7 cells at 1 to 50 uM pre-incubated for 2 hrs before LPS stimulation for 30 min by Western blotting method
Details: not given
For COC(=O)/C(=C/c1ccc(OC)c(OC)c1)c1ccc(OC)c(OC)c1, the inhibition was “Active”.

Tested on: RAW264.7
Test: Anti-inflammatory activity in mouse RAW264.7 cells assessed as LPS-induced nitric oxide production level at 10 uM pre-incubated for 2 hrs before LPS stimulation for 24 hrs by Griess assay relative to untreated control
Type: functional
Details: not given
Outline: as §3
Work on Cc1ccc(S(=O)(=O)/C=C/C#N)cc1 yielded an Activity of 1.2%.

Tested on: not listed separately
Test: Cytotoxicity against mouse RAW264.7 cells assessed as cell viability at 50 uM incubated for 24 hrs by Alamar-Blue assay
Type: cell-based
Details: read-out: Activity
For COc1ccc(/C=C(\C(=O)O)c2ccc(OC)c(OC)c2)cc1OC, the viability at 24 h, 50 µM was 106%.
Work on COc1ccc(/C(=C/c2ccc3c(c2)OCO3)C(=O)O)cc1OC yielded a viability at 24 h, 50 µM of 103%.
For COc1cc2cc(C#N)c3cc(OC)c(OC)cc3c2cc1OC, the viability at 24 h, 50 µM was 102%.
Compound COC(=O)/C(=C/c1cccc(OC)c1)c1ccc(OC)c(OC)c1 has a viability at 24 h, 50 µM of 76.5%.
Compound COC(=O)c1cc2cc(OC)ccc2c2cc(OC)c(OC)cc12 has a viability at 24 h, 50 µM of 99.3%.
With COc1ccc(/C(=C\c2ccc3c(c2)OCO3)C(=O)O)cc1OC the viability at 24 h, 50 µM was 123%.
COc1cc2c(C(=O)O)cc3cc4c(cc3c2cc1OC)OCO4 showed a viability at 24 h, 50 µM of 107%.
With COC(=O)/C(=C/c1ccc(OC)c(OC)c1)c1ccc(OC)c(OC)c1 the viability at 24 h, 50 µM was 114%.
With COc1ccc(/C=C(/C(=O)O)c2ccc(OC)c(OC)c2)cc1OC the viability at 24 h, 50 µM was 121%.
With COc1ccc(/C=C(\C#N)c2ccc(OC)c(OC)c2)cc1OC the viability at 24 h, 50 µM was 96.7%.
Compound COC(=O)/C(=C\c1ccc(OC)c(OC)c1)c1ccc(OC)c(OC)c1 has a viability at 24 h, 50 µM of 91.1%.
COC(=O)/C(=C\c1ccc2c(c1)OCO2)c1ccc(OC)c(OC)c1 gave a viability at 24 h, 50 µM of 56.1%.
In the case of CCN(CC)C(=O)c1cc2cc(OC)c(OC)cc2c2cc(OC)c(OC)cc12, the viability at 24 h, 50 µM is reported as 94.7%.
With COc1cc2cc(C(=O)O)c3cc(OC)c(OC)cc3c2cc1OC the viability at 24 h, 50 µM was 101%.
With COC(=O)c1cc2cc(OC)c(OC)cc2c2cc(OC)c(OC)cc12 the viability at 24 h, 50 µM was 101%.
Compound CCN(CC)C(=O)/C(=C/c1ccc(OC)c(OC)c1)c1ccc(OC)c(OC)c1 has a viability at 24 h, 50 µM of 111%.
For COC(=O)/C(=C/c1ccc2c(c1)OCO2)c1ccc(OC)c(OC)c1, the viability at 24 h, 50 µM was 88%.
With COC(=O)c1cc2cc3c(cc2c2cc(OC)c(OC)cc12)OCO3 the viability at 24 h, 50 µM was 101%.
COC(=O)c1cc2cc(OC)c(OC)cc2c2cc(OC)ccc12 showed a viability at 24 h, 50 µM of 99.7%.
In the case of COC(=O)/C(=C/c1ccc(OC)c(OC)c1)c1ccc(OC)cc1, the viability at 24 h, 50 µM is reported as 66.7%.

Molecular target: T1, NF-kappa-B inhibitor alpha (Mus musculus) (UniProt Q9Z1E3)
T1 sequence (whole entry): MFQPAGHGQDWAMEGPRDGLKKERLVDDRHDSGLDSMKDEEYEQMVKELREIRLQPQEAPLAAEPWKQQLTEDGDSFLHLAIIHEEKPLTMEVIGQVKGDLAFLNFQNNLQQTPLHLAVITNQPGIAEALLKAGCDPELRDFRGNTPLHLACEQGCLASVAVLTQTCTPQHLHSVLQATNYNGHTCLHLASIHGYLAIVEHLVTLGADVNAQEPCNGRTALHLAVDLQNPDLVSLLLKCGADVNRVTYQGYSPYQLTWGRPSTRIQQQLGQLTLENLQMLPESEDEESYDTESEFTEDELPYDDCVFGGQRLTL
Test: Inhibition of LPS-induced IkappaB-alpha degradation in mouse RAW264.7 cells at 1 to 50 uM pre-incubated before LPS stimulation for 5 mins by Western blotting method
Details: not given
With COC(=O)/C(=C/c1ccc(OC)c(OC)c1)c1ccc(OC)c(OC)c1 the inhibition was “Active”.

Tested on: RAW264.7
Test: Anti-inflammatory activity in mouse RAW264.7 cells assessed as reduction in LPS-induced nitric oxide production level pre-incubated for 2 hrs before LPS stimulation for 24 hrs by Griess assay relative to untreated control
Type: functional, cell-based
Details: not given
Outline: as §3
Compound COC(=O)/C(=C/c1ccc(OC)c(OC)c1)c1ccc(OC)c(OC)c1 has an IC50 of 5.05 µM.
In the case of CCN(CC)C(=O)c1cc2cc(OC)c(OC)cc2c2cc(OC)c(OC)cc12, the IC50 is reported as 20.3 µM.
In the case of COC(=O)/C(=C/c1ccc(OC)c(OC)c1)c1ccc(OC)cc1, the IC50 is reported as 37.3 µM.

Tested on: RAW264.7
Test: Inhibition of LPS-induced iNOS mRNA expression in mouse RAW264.7 cells at 10 uM pre-incubated for 2 hrs before LPS stimulation for 24 hrs by qRT-PCR method
Type: functional, cell-based
Details: not given
Outline: as §2
With Cc1ccc(S(=O)(=O)/C=C/C#N)cc1 the inhibition was “Active”.

Molecular target: JNK1/JNK2 (Mus musculus) (UniProt Q91Y86+Q9WTU6)
Sequence (Q91Y86 whole entry, looked up): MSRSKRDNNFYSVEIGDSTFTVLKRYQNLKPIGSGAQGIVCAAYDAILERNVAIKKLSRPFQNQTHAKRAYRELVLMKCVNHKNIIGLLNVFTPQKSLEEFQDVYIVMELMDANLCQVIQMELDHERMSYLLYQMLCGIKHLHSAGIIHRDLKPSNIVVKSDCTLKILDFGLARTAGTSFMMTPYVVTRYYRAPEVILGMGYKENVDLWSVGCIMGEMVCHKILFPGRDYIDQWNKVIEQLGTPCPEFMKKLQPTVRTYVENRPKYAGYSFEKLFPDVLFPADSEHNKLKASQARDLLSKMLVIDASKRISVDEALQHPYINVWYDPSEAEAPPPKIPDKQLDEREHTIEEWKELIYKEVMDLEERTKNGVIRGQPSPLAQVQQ
Sequence (Q9WTU6 whole entry, looked up): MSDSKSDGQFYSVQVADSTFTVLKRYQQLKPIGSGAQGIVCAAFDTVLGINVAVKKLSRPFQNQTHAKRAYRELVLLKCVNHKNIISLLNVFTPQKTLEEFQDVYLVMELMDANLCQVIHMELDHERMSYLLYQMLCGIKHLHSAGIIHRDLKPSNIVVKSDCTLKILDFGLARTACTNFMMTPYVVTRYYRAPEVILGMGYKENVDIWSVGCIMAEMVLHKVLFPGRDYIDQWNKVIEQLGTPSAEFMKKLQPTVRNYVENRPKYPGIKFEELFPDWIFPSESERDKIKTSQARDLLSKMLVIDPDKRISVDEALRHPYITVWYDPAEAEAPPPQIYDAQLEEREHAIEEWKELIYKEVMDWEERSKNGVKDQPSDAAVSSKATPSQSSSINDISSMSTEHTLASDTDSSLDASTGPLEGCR
Test: Inhibition of LPS-induced JNK1/2 MAPK phosphorylation in mouse RAW264.7 cells at 1 to 50 uM pre-incubated for 2 hrs before LPS stimulation for 30 mins by Western blotting method
Details: not given
In the case of COC(=O)/C(=C/c1ccc(OC)c(OC)c1)c1ccc(OC)c(OC)c1, the inhibition is reported as “inactive”.

Molecular target: RAC-alpha serine/threonine-protein kinase (Mus musculus) (UniProt P31750)
Sequence (P31750 whole entry): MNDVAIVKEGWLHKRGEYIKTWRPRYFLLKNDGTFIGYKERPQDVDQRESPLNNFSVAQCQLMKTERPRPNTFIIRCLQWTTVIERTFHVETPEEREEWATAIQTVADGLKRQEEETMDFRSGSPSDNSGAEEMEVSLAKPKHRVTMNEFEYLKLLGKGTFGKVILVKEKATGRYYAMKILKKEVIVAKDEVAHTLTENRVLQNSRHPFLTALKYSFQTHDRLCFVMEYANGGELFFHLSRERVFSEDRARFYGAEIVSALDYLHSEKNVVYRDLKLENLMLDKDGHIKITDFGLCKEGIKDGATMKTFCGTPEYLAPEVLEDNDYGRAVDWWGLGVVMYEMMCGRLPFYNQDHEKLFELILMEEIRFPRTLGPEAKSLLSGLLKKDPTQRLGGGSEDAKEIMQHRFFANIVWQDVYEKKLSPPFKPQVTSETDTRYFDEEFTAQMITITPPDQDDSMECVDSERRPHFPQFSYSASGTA
Test: Inhibition of LPS-induced AKT phosphorylation in mouse RAW264.7 cells at 1 to 50 uM pre-incubated for 30 mins before LPS stimulation for 30 mins by Western blotting method
Details: not given
In the case of COC(=O)/C(=C/c1ccc(OC)c(OC)c1)c1ccc(OC)c(OC)c1, the inhibition is reported as “Active”.

Molecular target: T1, NF-kappa-B inhibitor alpha (Mus musculus)
Test: Inhibition of LPS-induced IkappaB-alpha phosphorylation in mouse RAW264.7 cells at 1 to 50 uM pre-incubated before LPS stimulation for 5 mins by Western blotting method
Details: not given
In the case of COC(=O)/C(=C/c1ccc(OC)c(OC)c1)c1ccc(OC)c(OC)c1, the inhibition is reported as “Active”.
